Test results reported in ChEMBL document CHEMBL1146030, “Identification of thieno[3,2-b]pyrroles as allosteric inhibitors of hepatitis C virus NS5B polymerase” (Bioorg Med Chem Lett, 2006).
The source made the active and inactive calls. No cut-off for these calls is given here.

What was measured:
[1] = biological target: RNA-directed RNA polymerase (Hepacivirus hominis, UniProt O39930); test: Inhibition of HCV BK NS5B deltaC55 RNA dependent RNA polymerase; set-up: species or system Hepatitis C virus (isolate BK)
Sequence of RNA-directed RNA polymerase (O39930 whole entry): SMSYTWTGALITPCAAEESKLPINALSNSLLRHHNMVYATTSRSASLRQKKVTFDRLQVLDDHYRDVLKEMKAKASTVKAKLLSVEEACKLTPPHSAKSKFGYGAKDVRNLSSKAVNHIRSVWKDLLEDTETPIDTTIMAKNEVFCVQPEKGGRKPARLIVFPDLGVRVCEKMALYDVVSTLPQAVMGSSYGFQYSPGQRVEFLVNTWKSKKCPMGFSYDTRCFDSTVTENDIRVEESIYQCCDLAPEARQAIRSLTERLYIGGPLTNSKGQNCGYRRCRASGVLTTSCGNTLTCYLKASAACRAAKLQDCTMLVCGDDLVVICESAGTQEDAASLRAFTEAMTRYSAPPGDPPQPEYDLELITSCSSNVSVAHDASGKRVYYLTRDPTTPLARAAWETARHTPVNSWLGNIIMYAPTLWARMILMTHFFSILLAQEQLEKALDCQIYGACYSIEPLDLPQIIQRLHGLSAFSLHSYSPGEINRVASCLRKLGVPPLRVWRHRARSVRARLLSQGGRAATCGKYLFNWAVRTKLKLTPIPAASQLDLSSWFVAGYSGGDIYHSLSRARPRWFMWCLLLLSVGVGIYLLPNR
Method in brief: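 Purified NS5B ΔC55 enzyme from HCV genotype BK strain, assayed with heterogeneous template RNA; IC50 determined with a modified literature protocol.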

[2] = test system: Hepatitis C virus; test: Inhibition of HCV RNA replication in Huh7 cells in presence of 10% fetal calf serum; assay type: functional, organism-based, Hepacivirus hominis; conditions: Huh-7
[3] = Partition coefficient, log D at pH 7.4; conditions: octanol/water
[4] = test system: Hepatitis C virus; test: Inhibition of HCV RNA replication in Huh7 cells up to 100 uM; assay type: functional, organism-based; conditions: Hepacivirus hominis; Huh-7

IC50 [1] [µM] | EC50 [2] [µM] | logD [3] | SMILES | Activity [4]
1.9 | 48.2 | 2.5 | O=C(O)c1c[nH]c2c(C3CCCCC3)c(-c3ccccc3)nc-2c1 | –
0.15 | 16.8 | 3.3 | O=C(O)c1ccc2c(C3CCCCC3)c(-c3ccccc3)[nH]c2n1 | –
0.12 | 19.5 | – | O=C(O)c1cc2c(C3CCCCC3)c(-c3ccccc3)[nH]c2s1 | –
11.2 | > 50 | – | COc1ccc(-c2nc3cc(C(=O)O)ccc3n2C2CCCCC2)cc1 | –
17.2 | – | – | O=C(O)c1cc2nc(-c3ccccc3)n(C3CCCCC3)c2s1 | inactive
0.094 | – | – | O=C(O)c1ccc2c(C3CCCCC3)c(-c3ccccc3)cn2c1 | inactive

The next lines start with the compound.

SMILES | IC50 [1] [µM] | EC50 [2] [µM] | logD [3] | Activity [4]
CN(C)C(=O)Cn1c(-c2ccccc2)c(C2CCCCC2)c2cc(C(=O)O)sc21 | 0.23 | 9.5 | – | –
CN(C)C(=O)Cn1c(-c2ccccc2)c(C2CCCCC2)c2sc(C(=O)O)cc21 | 0.058 | 2.9 | – | –
O=C(O)c1ccc2cc(C3CCCCC3)c(-c3ccccc3)nc2c1 | > 50 | – | – | inactive
O=C(O)c1ccc2c(c1)nc(-c1ccccc1)n2C1CCCCC1 | 6.5 | > 50 | – | –
O=C(O)c1cc2[nH]c(-c3ccccc3)c(C3CCCCC3)c2s1 | 0.066 | 11.2 | 3.4 | –
CN(C)C(=O)Cn1c(-c2ccccc2)c(C2CCCCC2)c2ccc(C(=O)O)nc21 | 0.32 | 9.8 | 1.1 | –
O=C(O)c1cc2nc(-c3ccccc3)n(C3CCCCC3)c2[nH]1 | > 50 | – | – | inactive
O=C(O)c1ccc2nc(-c3ccccc3)c(C3CCCCC3)cc2c1 | 4.8 | – | – | inactive
O=C(O)c1cc2c(nc(-c3ccccc3)n2C2CCCCC2)s1 | 13.8 | – | – | inactive
O=C(O)c1ccc2c(C3CCCCC3)c(-c3ccccc3)n(CC(=O)N3CCOCC3)c2c1 | – | 0.8 | – | –
COc1ccc(-c2nc(/C=C/C(=O)O)cn2C2CCCCC2)cc1 | 77.3 | – | – | inactive
CN(C)C(=O)Cn1c(-c2ccccc2)c(C2CCCCC2)c2ncc(C(=O)O)cc21 | 2.2 | > 50 | 0.8 | –
O=C(O)c1ccc2c(C3CCCCC3)c(-c3ccccc3)[nH]c2c1 | – | 6.7 | – | –
